{
  "source": "the EternaBench riboswitch data",
  "tested_on": "MS2 coat protein",
  "assay": "apparent Kd, MS2 coat protein; higher = weaker binding; RNA-MaP array; FMN 200 µM where present",
  "summary_of_the_method": "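Designs were transcribed by stalled E. coli RNA polymerase on Illumina sequencing-chip clusters. They were titrated with SNAP-549-labelled MS2 coat protein from 0.7 or 1.5 nM, doubling to 3 µM, without and then with constant ligand. Buffer: 100 mM Tris-HCl pH 7.5, 80 mM KCl, 4 mM MgCl2, BSA, DTT, yeast tRNA, Tween-20. Green signal was normalised to red-channel RNA signal and control-cluster median Fmax. Apparent Kd is the median of filtered per-cluster binding-curve fits.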",
  "key": {"[1]": {"conditions": "designed as: OFF switch for flavin mononucleotide, no ligand"}, "[2]": {"conditions": "ligand present: flavin mononucleotide, designed as: OFF switch for flavin mononucleotide"}, "[3]": {"conditions": "designed as: ON switch for flavin mononucleotide, no ligand"}, "[4]": {"conditions": "ligand present: flavin mononucleotide, designed as: ON switch for flavin mononucleotide"}},
  "data": [
    {"sequence": "UCAGUUCUGCAAGGAUAUCGUCCUAGUUUGGUACGAGAAGGUGCUUUUGUUUUUUCCUUGUGUUGACAUGAGGAUCACCCAUGU", "values": [
      {"measurement": "apparent Kd", "setting": "[1]", "result": 0.0358, "unit": "µM"},
      {"measurement": "apparent Kd", "setting": "[2]", "result": 0.0465, "unit": "µM"}
    ]},
    {"sequence": "AGUUAAUAUCGAGGAUAUGUCUAAACACAUGAGGAUCACCCAUGUAUGUGUAUAGAAGGCGAUAUUAACAGCAUGUUACAUGCA", "values": [
      {"measurement": "apparent Kd", "setting": "[3]", "result": 0.0288, "unit": "µM"},
      {"measurement": "apparent Kd", "setting": "[4]", "result": 0.00858, "unit": "µM"}
    ]},
    {"sequence": "AAUUAUUUACAGAAGGAGUAUGAUAAUGUUUUACUAGGAUAUGUAUACAUGAGGAUCACCCAUGUUAUUGUAGGUUUUUUAUGU", "values": [
      {"measurement": "apparent Kd", "setting": "[1]", "result": 0.0127, "unit": "µM"},
      {"measurement": "apparent Kd", "setting": "[2]", "result": 0.00965, "unit": "µM"}
    ]},
    {"sequence": "GUGGUCAGACAUGAGGAUCACCCAUGUGGAAUAAAUAAGGAUUAGGAUAUGGAAUAUAGGAUAUACCAGAAGGAAUGGUUGGUG", "values": [
      {"measurement": "apparent Kd", "setting": "[3]", "result": 0.0978, "unit": "µM"},
      {"measurement": "apparent Kd", "setting": "[4]", "result": 0.103, "unit": "µM"}
    ]},
    {"sequence": "CCUCCACAUGAGGAUCACCCAUGUCAGGAUAUCGUGUGUUUUUUUUCGGUCUUUCGUGCGAGAAGGGACGUCUU", "values": [
      {"measurement": "apparent Kd", "setting": "[1]", "result": 0.0305, "unit": "µM"},
      {"measurement": "apparent Kd", "setting": "[2]", "result": 0.0338, "unit": "µM"}
    ]},
    {"sequence": "GGAUUUGGUCCAAUUUCGGUGAGUAAGGAUAUGCAUGGCAUACAUGAGGAUCACCCAUGUUGUCGGCAGAAGGUGCCACAACGU", "values": [
      {"measurement": "apparent Kd", "setting": "[3]", "result": 0.0457, "unit": "µM"},
      {"measurement": "apparent Kd", "setting": "[4]", "result": 0.0163, "unit": "µM"}
    ]},
    {"sequence": "AAGUAGGUAGGAUAUGCAUAGAUACAGAUUCAUGUGGAACUACAUGAGGAUCACCCAUGUAGAAGGACCUAAUA", "values": [
      {"measurement": "apparent Kd", "setting": "[1]", "result": 0.0211, "unit": "µM"},
      {"measurement": "apparent Kd", "setting": "[2]", "result": 0.0296, "unit": "µM"}
    ]},
    {"sequence": "UACAUCGGAGGAUAUACAUGAGGAUCACCCAUGUGAGUGUAAGGGAGCGUAAGCGGGUGUAGAAGGCCGUCUUU", "values": [
      {"measurement": "apparent Kd", "setting": "[1]", "result": 0.0583, "unit": "µM"},
      {"measurement": "apparent Kd", "setting": "[2]", "result": 0.0495, "unit": "µM"}
    ]},
    {"sequence": "UUUAUAAAGAAAGGAUAUAGUAUAAUAAUUUAAUUAGAAGGUUCACACAUGAGGAUCACCCAUGUAUGAGGAUCACCCAUGUAU", "values": [
      {"measurement": "apparent Kd", "setting": "[1]", "result": 0.0352, "unit": "µM"},
      {"measurement": "apparent Kd", "setting": "[2]", "result": 0.0291, "unit": "µM"}
    ]},
    {"sequence": "AUUUUACAUGAGGAUCACCCAUGUUUUGGUGGAUCAGGAUAUAGAUCGGAUGAGUUCUGGCUAGAAGGGAUAUAUA", "values": [
      {"measurement": "apparent Kd", "setting": "[3]", "result": 0.0936, "unit": "µM"},
      {"measurement": "apparent Kd", "setting": "[4]", "result": 0.0865, "unit": "µM"}
    ]},
    {"sequence": "CGUGGUUGGGAGGAUAUGCACGUGAACGCUAUUGUAGAAGGUCCGACAUGAGGAUCACCCAUGUAGGUGUCACG", "values": [
      {"measurement": "apparent Kd", "setting": "[1]", "result": 0.168, "unit": "µM"},
      {"measurement": "apparent Kd", "setting": "[2]", "result": 0.147, "unit": "µM"}
    ]},
    {"sequence": "GUAGUGCUCAUAGGAUAUCGGGAGCAACGUAGACAGGUUGCACAUGAGGAUCACCCAUGUAAAGUCGAGAAGGGUGAUCACGCC", "values": [
      {"measurement": "apparent Kd", "setting": "[3]", "result": 0.599, "unit": "µM"},
      {"measurement": "apparent Kd", "setting": "[4]", "result": 0.177, "unit": "µM"}
    ]},
    {"sequence": "CCUACGUGAGGAUAUGCAACUAACACGUUAGACAAAUAGUUGCAGAAGGCACAUGAGGAUCACCCAUGUGAACC", "values": [
      {"measurement": "apparent Kd", "setting": "[1]", "result": 0.0298, "unit": "µM"},
      {"measurement": "apparent Kd", "setting": "[2]", "result": 0.0349, "unit": "µM"}
    ]},
    {"sequence": "ACAUGACAUGAGGAUCACCCAUGUCGAUAAAAGCAAGGAUAUGGGCCCGAGUCGUUCGGACCAGAAGGUGCGUCUC", "values": [
      {"measurement": "apparent Kd", "setting": "[3]", "result": 0.0236, "unit": "µM"},
      {"measurement": "apparent Kd", "setting": "[4]", "result": 0.018, "unit": "µM"}
    ]},
    {"sequence": "GAAAUACAUGAGGAUCACCCAUGUGAGGAUAUGCUAUGGAAAUAAAAAAUAAAACAUAGCAGAAGGUACAAAAG", "values": [
      {"measurement": "apparent Kd", "setting": "[1]", "result": 0.0715, "unit": "µM"},
      {"measurement": "apparent Kd", "setting": "[2]", "result": 0.106, "unit": "µM"}
    ]},
    {"sequence": "AUUUUGCUCGCAGGAUAUCAGGAAAUGUUGAUCUUCUGUAUCUCCUACAUGAGGAUCACCCAUGUUGAGAAGGGCGAUGGCAAU", "values": [
      {"measurement": "apparent Kd", "setting": "[1]", "result": 0.106, "unit": "µM"},
      {"measurement": "apparent Kd", "setting": "[2]", "result": 0.358, "unit": "µM"}
    ]},
    {"sequence": "GGUGCGUAUGUUAGGAUAUGCUGGUCCUUGGAUCGGCAGAAGGUACAUGAGGAUCACCCAUGUGGUGUCGUUCC", "values": [
      {"measurement": "apparent Kd", "setting": "[1]", "result": 0.0648, "unit": "µM"},
      {"measurement": "apparent Kd", "setting": "[2]", "result": 0.0724, "unit": "µM"}
    ]},
    {"sequence": "UUUAGUUCAGGAUAUGUAGAUUUUAACAUGAGGAUCACCCAUGUAAAUCCUGAUCCUGCUACAGAAGGGAACAUUU", "values": [
      {"measurement": "apparent Kd", "setting": "[1]", "result": 0.017, "unit": "µM"},
      {"measurement": "apparent Kd", "setting": "[2]", "result": 0.0207, "unit": "µM"}
    ]},
    {"sequence": "CUGUGAUGGAUCCAGAAUUACAACAUGAGGAUCACCCAUGUGCAGGAUAUCGGGUUGAUAGGCGCCGAGAAGGGUAUAAUCACG", "values": [
      {"measurement": "apparent Kd", "setting": "[1]", "result": 0.11, "unit": "µM"},
      {"measurement": "apparent Kd", "setting": "[2]", "result": 0.105, "unit": "µM"}
    ]},
    {"sequence": "GUACCUUAUGAGAAGGCGAUCAUGAAACAUGAUCGAGGAUAUCAUGUAAACAUGAGGAUCACCCAUGUAUGGGUAUUAUGGUAU", "values": [
      {"measurement": "apparent Kd", "setting": "[3]", "result": 0.0439, "unit": "µM"},
      {"measurement": "apparent Kd", "setting": "[4]", "result": 0.0113, "unit": "µM"}
    ]},
    {"sequence": "GACUAGGCAGGAUAUACAUGAGGAUCACCCAUGUGUCUGCGUUAAGCACGUGAAGACGGUAGAAGGGCCUACAC", "values": [
      {"measurement": "apparent Kd", "setting": "[1]", "result": 0.0144, "unit": "µM"},
      {"measurement": "apparent Kd", "setting": "[2]", "result": 0.0181, "unit": "µM"}
    ]}
  ]
}
